Source: ChEMBL document CHEMBL5303300, “EUbOPEN Chemogenomics Library - Multiplex” (2023)
Several values for one entry are separate records, joined by “and”; a condition that tells them apart may be missing. Equal values may be shown once.

Key:
HEK-293T = test: Multiplex assay against HEK293T; type: toxicity, cell-based; settings: human, number of replicates 2
Procedure, shortened: (§1)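 Imaging took place on a CQ1 microscope at 37°C and 5% CO2 once compound had been added to live cells stained at seeding with Hoechst33342, BioTracker Green Microtubule Cytoskeleton Dye, MitoTracker Red and Annexin V Alexa Fluor 680. CellPathfinder machine-learning gating classed cells as Hoechst high-intensity objects or normal cells, classed normal cells as having healthy, pyknosed or fragmented nuclei, and classed pyknosed cells as mitotic or apoptotic. Tubulin, mitochondrial-mass and membrane-permeability phenotypes are per cents of the healthy-nucleus cells.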

U2OS = test: Multiplex assay against U2OS; type: toxicity, cell-based; settings: human, number of replicates 2; procedure, shortened: as §1
[1] = 24 h, 1 µM, compound concentration 1 uM
[2] = 24 h, 10 µM, compound concentration 10 uM
[3] = 48 h, 1 µM, compound concentration 1 uM
[4] = 48 h, 10 µM, compound concentration 10 uM
[5] = 12 h, 1 µM, compound concentration 1 uM
[6] = 12 h, 10 µM, compound concentration 10 uM

Compound: CN1CCN(C(=O)Cc2ccc(N/C(=C3\C(=O)Nc4cc(Cl)ccc43)c3ccccc3)cc2)CC1
- Population Membrane Permeable-Phenotype (%) (HEK-293T; [1]): 3%
- Population Mitochondria Different-Phenotype (%) (HEK-293T; [1]): 6% and 10%
- Population Mitotic Cells (%) (HEK-293T; [1]): 70% and 68%
- Population Normal (%) (HEK-293T; [1]): 90% and 94%
- Population Pyknosed Nuclei (%) (HEK-293T; [1]): 7% and 8%
- Population Tubulin-Different-Phenotype (%) (HEK-293T; [1]): 28% and 32%
- Total Cell Count (HEK-293T; [1]): 1172 and 750
- Population Apoptotic (%) (HEK-293T; [2]): 29% and 34%
- Population Fragmented Nuclei (%) (HEK-293T; [2]): 3% and 4%
- Population Healthy Nuclei (%) (HEK-293T; [2]): 88% and 86%
- Population Hoechst High Intensity Objects (%) (HEK-293T; [2]): 4% and 5%
- Population Membrane Permeable-Phenotype (%) (HEK-293T; [2]): 3% and 4%
- Population Mitochondria Different-Phenotype (%) (HEK-293T; [2]): 12% and 9%
- Population Mitotic Cells (%) (HEK-293T; [2]): 70% and 65%
- Population Normal (%) (HEK-293T; [2]): 95% and 94%
- Population Pyknosed Nuclei (%) (HEK-293T; [2]): 8% and 9%
- Population Tubulin-Different-Phenotype (%) (HEK-293T; [2]): 48%
- Total Cell Count (HEK-293T; [2]): 992 and 819
- Population Apoptotic (%) (HEK-293T; [3]): 17%
- Population Fragmented Nuclei (%) (HEK-293T; [3]): 13% and 7%
- Population Healthy Nuclei (%) (HEK-293T; [3]): 83% and 87%
- Population Hoechst High Intensity Objects (%) (HEK-293T; [3]): 9% and 8%
- Population Membrane Permeable-Phenotype (%) (HEK-293T; [3]): 3%
- Population Mitochondria Different-Phenotype (%) (HEK-293T; [3]): 0% and 1%
- Population Mitotic Cells (%) (HEK-293T; [3]): 82%
- Population Normal (%) (HEK-293T; [3]): 90% and 91%
- Population Pyknosed Nuclei (%) (HEK-293T; [3]): 2% and 4%
- Population Tubulin-Different-Phenotype (%) (HEK-293T; [3]): 12% and 15%
- Total Cell Count (HEK-293T; [3]): 2950 and 1758
- Population Apoptotic (%) (HEK-293T; [4]): 17% and 42%
- Population Fragmented Nuclei (%) (HEK-293T; [4]): 10% and 8%
- Population Healthy Nuclei (%) (HEK-293T; [4]): 85% and 87%
- Population Hoechst High Intensity Objects (%) (HEK-293T; [4]): 8% and 9%
- Population Membrane Permeable-Phenotype (%) (HEK-293T; [4]): 4%
- Population Mitochondria Different-Phenotype (%) (HEK-293T; [4]): 3%
- Population Mitotic Cells (%) (HEK-293T; [4]): 82% and 58%
- Population Normal (%) (HEK-293T; [4]): 91% and 90%
- Population Pyknosed Nuclei (%) (HEK-293T; [4]): 3% and 4%
- Population Tubulin-Different-Phenotype (%) (HEK-293T; [4]): 31% and 34%
- Total Cell Count (HEK-293T; [4]): 1910 and 1370
- Population Apoptotic (%) (U2OS; [5]): 100% and 55%
- Population Healthy Nuclei (%) (U2OS; [5]): 57% and 86%
- Population Hoechst High Intensity Objects (%) (U2OS; [5]): 0%
- Population Membrane Permeable-Phenotype (%) (U2OS; [5]): 8% and 3%
- Population Mitochondria Different-Phenotype (%) (U2OS; [5]): 8% and 0%
- Population Normal (%) (U2OS; [5]): 100%
- Population Pyknosed Nuclei (%) (U2OS; [5]): 7% and 10%
- Population Tubulin-Different-Phenotype (%) (U2OS; [5]): 66% and 71%
- Population Fragmented Nuclei (%) (U2OS; [6]): 3% and 12%
- Population Healthy Nuclei (%) (U2OS; [6]): 81% and 77%
- Population Hoechst High Intensity Objects (%) (U2OS; [6]): 0%
- Population Mitochondria Different-Phenotype (%) (U2OS; [6]): 0%
- Population Mitotic Cells (%) (U2OS; [6]): 43% and 100%
- Population Normal (%) (U2OS; [6]): 100%
- Population Pyknosed Nuclei (%) (U2OS; [6]): 14% and 9%
- Population Tubulin-Different-Phenotype (%) (U2OS; [6]): 55% and 33%
- Population Apoptotic (%) (U2OS; [1]): 66% and 69%
- Population Healthy Nuclei (%) (U2OS; [1]): 64% and 88%
- Population Hoechst High Intensity Objects (%) (U2OS; [1]): 0%
- Population Mitochondria Different-Phenotype (%) (U2OS; [1]): 12% and 0%
- Population Mitotic Cells (%) (U2OS; [1]): 33% and 30%
- Population Normal (%) (U2OS; [1]): 100% and 99%
- Population Pyknosed Nuclei (%) (U2OS; [1]): 16% and 9%
- Population Tubulin-Different-Phenotype (%) (U2OS; [1]): 79% and 73%
- Population Apoptotic (%) (U2OS; [2]): 33% and 62%
- Population Fragmented Nuclei (%) (U2OS; [2]): 0% and 4%
- Population Healthy Nuclei (%) (U2OS; [2]): 90% and 82%
- Population Hoechst High Intensity Objects (%) (U2OS; [2]): 0%
- Population Membrane Permeable-Phenotype (%) (U2OS; [2]): 10% and 2%
- Population Mitochondria Different-Phenotype (%) (U2OS; [2]): 10% and 3%
- Population Mitotic Cells (%) (U2OS; [2]): 66% and 37%
- Population Normal (%) (U2OS; [2]): 100% and 99%
- Population Pyknosed Nuclei (%) (U2OS; [2]): 9% and 12%
- Population Tubulin-Different-Phenotype (%) (U2OS; [2]): 58% and 59%
- Population Apoptotic (%) (U2OS; [3]): 75% and 58%
- Population Healthy Nuclei (%) (U2OS; [3]): 75% and 89%
- Population Hoechst High Intensity Objects (%) (U2OS; [3]): 0%
- Population Membrane Permeable-Phenotype (%) (U2OS; [3]): 6% and 0%
- Population Mitochondria Different-Phenotype (%) (U2OS; [3]): 3% and 0%
- Population Mitotic Cells (%) (U2OS; [3]): 25% and 41%
- Population Normal (%) (U2OS; [3]): 100% and 99%
- Population Pyknosed Nuclei (%) (U2OS; [3]): 9% and 7%
- Population Tubulin-Different-Phenotype (%) (U2OS; [3]): 83% and 85%
- Population Apoptotic (%) (U2OS; [4]): 83% and 75%
- Population Fragmented Nuclei (%) (U2OS; [4]): 5% and 3%
- Population Healthy Nuclei (%) (U2OS; [4]): 84% and 87%
- Population Hoechst High Intensity Objects (%) (U2OS; [4]): 0%
- Population Membrane Permeable-Phenotype (%) (U2OS; [4]): 2%
- Population Mitochondria Different-Phenotype (%) (U2OS; [4]): 8% and 1%
- Population Mitotic Cells (%) (U2OS; [4]): 16% and 24%
- Population Normal (%) (U2OS; [4]): 100%
- Population Pyknosed Nuclei (%) (U2OS; [4]): 10% and 8%
- Population Tubulin-Different-Phenotype (%) (U2OS; [4]): 69% and 66%
